Laboratory results as given in ChEMBL document CHEMBL4765491, “Discovery of Potent and Selective Methylenephosphonic Acid CD73 Inhibitors” (J Med Chem, 2021).

Legend:
[1] = Stability in rat hepatocytes; type: ADME, cell-based, Hepatocyte
[2] = target: T1, Ectonucleoside triphosphate diphosphohydrolase 1 (Homo sapiens, UniProt P49961); experiment: Inhibition of human CD39 expressed in CHO cells incubated for 4 hrs before addition of ATP and further incubated for 60 mins by colorimetric assay
T1 sequence (P49961 whole entry): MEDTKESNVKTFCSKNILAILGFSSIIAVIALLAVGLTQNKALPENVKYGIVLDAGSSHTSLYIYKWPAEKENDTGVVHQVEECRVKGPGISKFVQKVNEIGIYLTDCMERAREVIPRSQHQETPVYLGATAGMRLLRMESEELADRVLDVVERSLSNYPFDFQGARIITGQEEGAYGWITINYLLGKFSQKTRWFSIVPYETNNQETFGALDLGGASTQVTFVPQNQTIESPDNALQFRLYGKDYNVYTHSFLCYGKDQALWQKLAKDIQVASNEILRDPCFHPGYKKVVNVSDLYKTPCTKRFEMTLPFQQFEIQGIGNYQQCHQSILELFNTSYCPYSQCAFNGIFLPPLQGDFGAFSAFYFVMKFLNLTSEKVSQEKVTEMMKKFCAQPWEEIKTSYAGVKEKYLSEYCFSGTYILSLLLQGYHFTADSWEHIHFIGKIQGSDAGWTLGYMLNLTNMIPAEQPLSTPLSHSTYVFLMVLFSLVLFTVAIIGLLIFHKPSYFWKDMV

[3] = Clearance in Sprague-Dawley rat at 0.25 to 0.5 mg/kg, iv measured up to 24 hrs by LC-MS/MS analysis; type: ADME, organism-based; details: in vivo, dose 0.25-0.5 mg/kg
Procedure, shortened: (§1)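 Male SD rats (0.27–0.30 kg), acclimated. Single IV bolus via femoral vein at 0.25 or 0.5 mg/kg in 31.6% DMA/36.8% ethanol/31.6% PEG. Jugular blood at predose, 5, 15, 30 min, 1, 2, 4, 6, 8, 24 h, collected into K2-EDTA; plasma spun at 4 °C, stored −80 °C until analysis.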

[4] = target: T2, Ectonucleoside triphosphate diphosphohydrolase 3 (Homo sapiens, UniProt O75355); experiment: Inhibition of human NTPDase-3 expressed in CHO-K1 cells in presence of DNA/LTX mixture; type: cell-based
T2 sequence (O75355 whole entry): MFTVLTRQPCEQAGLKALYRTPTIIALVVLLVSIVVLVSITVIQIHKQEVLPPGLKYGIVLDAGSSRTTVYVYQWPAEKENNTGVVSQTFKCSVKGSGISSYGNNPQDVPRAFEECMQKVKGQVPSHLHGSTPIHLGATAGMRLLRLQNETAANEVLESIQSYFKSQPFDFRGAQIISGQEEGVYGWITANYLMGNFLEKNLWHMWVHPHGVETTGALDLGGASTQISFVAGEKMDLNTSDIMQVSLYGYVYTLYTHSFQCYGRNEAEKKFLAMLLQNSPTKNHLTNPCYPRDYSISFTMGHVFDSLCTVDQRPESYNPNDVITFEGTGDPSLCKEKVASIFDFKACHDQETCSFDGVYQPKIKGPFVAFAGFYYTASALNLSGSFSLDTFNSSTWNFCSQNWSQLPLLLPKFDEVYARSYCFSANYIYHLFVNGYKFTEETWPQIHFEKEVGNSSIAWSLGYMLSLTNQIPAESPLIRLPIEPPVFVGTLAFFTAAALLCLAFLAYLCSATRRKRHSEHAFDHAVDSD
Procedure, shortened: (§2)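 CHO-K1 cells transfected overnight (Lipofectamine LTX) with NTPDase2, 3 or 8 plasmid, then harvested into HEPES pH 7.4 buffer. 10,000 cells/well, 2% DMSO, 16-point 1:3 compound dilutions (final 10–0 μM), 1 h preincubation at 37 °C. ATP added at 25 (NTPDase2), 15 (NTPDase3) or 30 μM (NTPDase8), 50 min at 37 °C. Phosphate read with PiColorLock Gold at 620 nm.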

5'-nucleotidase [5] = target: T3, 5'-nucleotidase (Mus musculus, UniProt Q61503); experiment: Inhibition of mouse CD73 expressed in CHO cells incubated for 60 mins before addition of AMP and further incubated for 60 mins by colorimetric assay; type: cell-based
T3 sequence (Q61503 whole entry): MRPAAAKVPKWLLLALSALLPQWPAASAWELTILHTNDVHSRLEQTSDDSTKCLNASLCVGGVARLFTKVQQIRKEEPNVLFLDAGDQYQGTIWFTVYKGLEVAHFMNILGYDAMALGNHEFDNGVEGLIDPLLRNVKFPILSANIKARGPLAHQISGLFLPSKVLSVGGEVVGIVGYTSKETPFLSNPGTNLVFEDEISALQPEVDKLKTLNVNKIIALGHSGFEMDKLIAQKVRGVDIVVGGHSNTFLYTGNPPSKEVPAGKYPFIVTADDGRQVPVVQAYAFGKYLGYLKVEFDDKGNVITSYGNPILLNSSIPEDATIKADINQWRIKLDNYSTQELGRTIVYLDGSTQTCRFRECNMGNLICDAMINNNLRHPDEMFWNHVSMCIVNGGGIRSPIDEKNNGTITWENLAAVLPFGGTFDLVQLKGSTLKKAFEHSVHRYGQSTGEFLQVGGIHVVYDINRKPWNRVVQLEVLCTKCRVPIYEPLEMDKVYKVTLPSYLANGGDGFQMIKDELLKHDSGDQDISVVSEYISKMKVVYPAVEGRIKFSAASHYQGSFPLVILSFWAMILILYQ

[6] = Stability in dog hepatocytes; type: ADME, cell-based, Canis lupus familiaris, Hepatocyte
[7] = Half life in Sprague-Dawley rat at 0.25 to 0.5 mg/kg, iv measured up to 24 hrs by LC-MS/MS analysis; type: ADME, organism-based; details: in vivo, dose 0.25-0.5 mg/kg; procedure, shortened: as §1
5'-nucleotidase [8] = target: T4, 5'-nucleotidase (Homo sapiens, UniProt P21589); experiment: Inhibition of CD73 in human SK-OV-3 cells incubated for 60 mins before addition of AMP and further incubated for 60 mins by colorimetric assay; type: cell-based
[9] = Stability in mouse hepatocytes; type: ADME, cell-based, Hepatocyte
[10] = target: T5, Ectonucleoside triphosphate diphosphohydrolase 2 (Homo sapiens, UniProt Q9Y5L3); experiment: Inhibition of human NTPDase-2 expressed in CHO-K1 cells in presence of DNA/LTX mixture; type: cell-based; procedure, shortened: as §2
T5 sequence (Q9Y5L3 whole entry): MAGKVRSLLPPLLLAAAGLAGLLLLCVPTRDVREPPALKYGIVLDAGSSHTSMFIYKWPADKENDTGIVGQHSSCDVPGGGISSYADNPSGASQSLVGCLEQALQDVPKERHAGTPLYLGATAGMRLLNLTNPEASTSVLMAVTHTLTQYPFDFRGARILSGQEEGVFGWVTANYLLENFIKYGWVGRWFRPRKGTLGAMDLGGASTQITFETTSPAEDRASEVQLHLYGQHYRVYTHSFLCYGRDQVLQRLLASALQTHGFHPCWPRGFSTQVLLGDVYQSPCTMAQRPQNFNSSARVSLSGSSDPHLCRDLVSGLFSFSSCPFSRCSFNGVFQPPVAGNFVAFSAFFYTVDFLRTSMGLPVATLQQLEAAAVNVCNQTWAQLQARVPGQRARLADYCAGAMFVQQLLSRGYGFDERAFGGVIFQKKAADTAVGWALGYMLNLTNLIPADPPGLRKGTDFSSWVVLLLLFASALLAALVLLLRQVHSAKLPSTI

5'-nucleotidase [11] = target: T4, 5'-nucleotidase; experiment: Inhibition of soluble human CD73 incubated for 60 mins before addition of AMP and further incubated for 60 mins by colorimetric assay

T4 sequence (P21589 whole entry): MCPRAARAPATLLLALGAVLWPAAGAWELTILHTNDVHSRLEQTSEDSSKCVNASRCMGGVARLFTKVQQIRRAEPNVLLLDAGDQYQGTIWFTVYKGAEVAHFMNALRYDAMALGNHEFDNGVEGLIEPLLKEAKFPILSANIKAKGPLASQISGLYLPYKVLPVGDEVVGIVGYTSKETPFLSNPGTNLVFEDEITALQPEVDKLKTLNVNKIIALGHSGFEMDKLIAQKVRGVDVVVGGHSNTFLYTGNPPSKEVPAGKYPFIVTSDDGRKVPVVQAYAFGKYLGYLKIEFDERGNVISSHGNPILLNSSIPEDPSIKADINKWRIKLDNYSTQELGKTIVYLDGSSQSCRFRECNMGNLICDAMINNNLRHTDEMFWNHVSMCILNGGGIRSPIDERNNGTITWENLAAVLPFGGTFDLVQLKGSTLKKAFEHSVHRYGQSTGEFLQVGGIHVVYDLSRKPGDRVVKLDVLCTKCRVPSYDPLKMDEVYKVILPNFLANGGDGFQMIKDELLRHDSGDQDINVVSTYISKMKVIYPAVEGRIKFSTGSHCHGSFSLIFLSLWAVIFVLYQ

O=P(O)(O)COC[C@H]1O[C@@H](n2ncc3c(NC4CCCC4)nc(Cl)nc32)[C@H](O)[C@@H]1O
Stabilty [1]: Stable
IC50 [2]: > 10000 nM
clearance [3]: 2.17 mL/min/kg
IC50 [4]: > 10000 nM
IC50 (5'-nucleotidase [5]): 13 nM
Stabilty [6]: Stable
half-life [7]: 1.2 h
IC50 (5'-nucleotidase [8]): 0.55 nM
Stabilty [9]: Stable
IC50 [10]: > 10000 nM
IC50 (5'-nucleotidase [11]): 0.86 nM
